Here are results for 2 compounds from ChEMBL document CHEMBL4834402, “Discovery of TAK-981, a First-in-Class Inhibitor of SUMO-Activating Enzyme for the Treatment of Cancer” (J Med Chem, 2021).

Each structure is given as a SMILES string. In brackets after ≈: the same amount, converted by molar mass.

The nature of data set [1]: Inhibition of recombinant UAE (unknown origin) in presence of ATP at Km concentration by HTRF assay. Set-up: species or system Homo sapiens. In general terms: Time-resolved FRET reads energy transfer from a long-lived donor to a nearby acceptor.
In data set [2] the target is T1, SUMO-activating enzyme (Homo sapiens, UniProt Q9UBT2). The data set can be described thus: Inhibition of SAE (unknown origin) using SUMO1 as substrate incubated for 60 mins in presence of ATP and PPi by pyrophosphate exchange assay. It counts as protein-complex assay. In a few lines:
(§1)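 Pyrophosphate exchange assay of E1 activity at 1 mM ATP. Substrates were SUMO1 or SUMO2 for SAE, Ub for UAE and Nedd-8 for NAE.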

Data set [3] addresses T1, SUMO-activating enzyme. The data set can be described thus: Inhibition of recombinant SAE (unknown origin) assessed as reduction in transfer of SUMO1 to UBC9 using SUMO1 as a substrate in presence of ATP at Km concentration by HTRF assay. It counts as protein-complex assay. In outline: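 HTRF transthiolation assay measuring transfer of SUMO1 to UBC9, the E2 for SAE.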

Data set [4] has as its target T1, SUMO-activating enzyme. The data set can be described thus: Inhibition of SAE (unknown origin) using SUMO2 as substrate incubated for 60 mins in presence of ATP and PPi by pyrophosphate exchange assay. It counts as protein-complex assay. In outline:
as §1

In data set [5] the target is T2, NEDD8 activating enzyme (Homo sapiens, UniProt Q8TBC4).
T2 sequence (Q8TBC4 whole entry): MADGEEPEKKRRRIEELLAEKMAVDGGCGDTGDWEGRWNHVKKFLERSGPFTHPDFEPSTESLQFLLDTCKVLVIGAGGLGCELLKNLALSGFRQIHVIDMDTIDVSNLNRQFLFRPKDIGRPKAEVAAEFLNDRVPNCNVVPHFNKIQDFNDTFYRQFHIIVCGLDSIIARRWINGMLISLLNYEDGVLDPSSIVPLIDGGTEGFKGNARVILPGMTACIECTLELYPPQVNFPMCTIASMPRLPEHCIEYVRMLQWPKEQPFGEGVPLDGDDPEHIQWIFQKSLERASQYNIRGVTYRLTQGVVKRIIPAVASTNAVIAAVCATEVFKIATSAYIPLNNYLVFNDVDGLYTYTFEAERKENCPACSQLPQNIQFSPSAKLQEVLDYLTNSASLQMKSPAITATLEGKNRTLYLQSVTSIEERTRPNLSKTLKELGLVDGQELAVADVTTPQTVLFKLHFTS
T2 sequence (Q13564 whole entry): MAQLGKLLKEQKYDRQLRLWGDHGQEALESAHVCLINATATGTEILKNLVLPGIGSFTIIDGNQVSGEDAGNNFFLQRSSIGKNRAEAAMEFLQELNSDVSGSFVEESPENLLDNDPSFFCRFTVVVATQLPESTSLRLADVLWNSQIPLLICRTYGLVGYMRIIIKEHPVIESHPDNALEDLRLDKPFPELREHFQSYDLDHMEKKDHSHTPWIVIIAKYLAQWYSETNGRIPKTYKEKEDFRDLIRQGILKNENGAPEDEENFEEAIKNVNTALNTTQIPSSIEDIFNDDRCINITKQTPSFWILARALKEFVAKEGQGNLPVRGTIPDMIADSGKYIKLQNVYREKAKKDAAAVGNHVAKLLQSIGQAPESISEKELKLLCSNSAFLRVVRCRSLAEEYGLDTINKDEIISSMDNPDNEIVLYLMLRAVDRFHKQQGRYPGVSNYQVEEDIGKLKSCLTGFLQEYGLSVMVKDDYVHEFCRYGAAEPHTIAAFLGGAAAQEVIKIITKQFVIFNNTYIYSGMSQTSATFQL
The experiment in a line: Inhibition of recombinant NAE (unknown origin) in presence of ATP at Km concentration by HTRF assay. The format is protein-complex assay.

A short description of data set [6]: Inhibition of UAE in human HCT116 cells assessed as reduction in conjugation of ubiquitin to […] by Western blot analysis. It counts as cell-based. Particulars: hct-116. In outline: (§2)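 HCT116 cells, quantitative Western blot of E2–UBL conjugates. Read-outs were SUMO–UBC9 for SAE, ubiquitin–[…] for UAE and Nedd-8–[…] for NAE.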
On the technique in general: Immunoblotting shows a protein as a band on a membrane.

In data set [7] the target is T2, NEDD8 activating enzyme. The experiment in a line: Inhibition of NAE (unknown origin) using Nedd-8 as substrate incubated for 60 mins in presence of ATP and PPi by pyrophosphate exchange assay. The format is protein-complex assay. In outline: as §1
For data set [8], the target named is T2, NEDD8 activating enzyme. The experiment in a line: Inhibition of NAE in human HCT116 cells assessed as reduction in conjugation of Nedd8 […] by Western blot analysis. The format is cell-based, HCT-116. In a few lines: as §2
Data set [9] is described as follows: Inhibition of UAE (unknown origin) using Ub as substrate incubated for 60 mins in presence of ATP and PPi by pyrophosphate exchange assay. Set-up: species or system Homo sapiens. In a few lines: as §1
Data set [10] concerns the target T1, SUMO-activating enzyme. The experiment in a line: Inhibition of SAE in human HCT116 cells assessed as reduction in redistribution of SUMO2/3 proteins from nucleus to cytosol incubated for 4 hrs by immunofluorescence assay. The format is cell-based, HCT-116. In outline: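 HCT-116 cells exposed to compound across a concentration range for 4 h, then stained with anti-SUMO2/3 monoclonal antibody. Automated imaging scored the nuclear (inner) to cytoplasmic (outer) SUMO2/3 ratio. IC50 taken from the dose response.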

The target of data set [11] is T1, SUMO-activating enzyme. The data set can be described thus: Inhibition of SAE in human HCT116 cells assessed as reduction in conjugation of SUMO proteins to UBC9 by Western blot analysis. The format is cell-based, HCT-116. In a few lines:
as §2

Another data set has as its target Carbonic anhydrase 2 (Homo sapiens, UniProt P00918). The data set can be described thus: Inhibition of recombinant human CA2 expressed in Escherichia coli using fluorescein diacetate as substrate at […] by fluorometric esterase assay.
Data set [12] in a line: Solubility of compound in 10% hydroxypropyl-beta-cyclodextrin after 24 hrs. The format is physicochemical.
Data set [13] in a line: Volume of distribution at steady state in rat plasma at 1 mg/kg, iv. It counts as ADME, organism-based. Particulars: read-out: Vdss.
Data set [14] in a line: Half life in rat blood at 1 mg/kg, iv. The format is ADME, organism-based.
The nature of data set [15]: AUC in rat plasma at 1 mg/kg, iv. It counts as ADME, organism-based. Set-up: dose 1 mg/kg.
A short description of data set [16]: AUC in rat blood at 10 mg/kg, po. The format is ADME, organism-based. Set-up: dose 10 mg/kg.
The nature of data set [17]: Efflux ratio of apparent permeability across basolateral to apical side over apical to basolateral side in human Caco-2 cells. It counts as ADME, cell-based. Background: Passage across Caco-2 layers is used to estimate intestinal permeability.
A short description of data set [18]: Clearance in rat plasma at 1 mg/kg, iv. Particulars: in vivo. The format is ADME, organism-based.
The nature of data set [19]: AUC in rat blood at 1 mg/kg, iv. Set-up: dose 1 mg/kg. The format is ADME, organism-based.
A further data set deals with Carbonic anhydrase 1 (Homo sapiens, UniProt P00915). The data set can be described thus: Inhibition of human erythrocyte CA1 using fluorescein diacetate as substrate at […] by fluorometric esterase assay.
Carbonic anhydrase 1, sequence (P00915 whole entry): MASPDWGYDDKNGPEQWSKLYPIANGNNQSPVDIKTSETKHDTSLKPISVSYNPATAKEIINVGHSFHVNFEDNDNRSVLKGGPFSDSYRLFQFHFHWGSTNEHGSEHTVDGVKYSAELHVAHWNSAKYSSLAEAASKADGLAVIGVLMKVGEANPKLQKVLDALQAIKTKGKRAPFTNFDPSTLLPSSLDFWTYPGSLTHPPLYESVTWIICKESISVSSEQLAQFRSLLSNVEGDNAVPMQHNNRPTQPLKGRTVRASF
Data set [20] in a line: Oral bioavailability in rat plasma at 10 mg/kg. It counts as ADME, organism-based.
A short description of data set [21]: AUC in rat plasma at 10 mg/kg, po. The format is ADME, organism-based. Set-up: dose 10 mg/kg.
Data set [22] is described as follows: Oral bioavailability in rat blood at 10 mg/kg. It counts as ADME, organism-based.
Data set [23] in a line: Volume of distribution at steady state in rat blood at 1 mg/kg, iv. The format is ADME, organism-based. Particulars: read-out: Vdss.
Another data set concerns OCI-Ly10. The experiment in a line: Cytotoxicity against human OCI-LY10 cells assessed as reduction in cell viability after 72 hrs by CellTiter-Glo luminescent assay. It counts as functional, cell-based. As to conditions: OCI-Ly10, 72 h.
The nature of data set [24]: Lipophilicity, logD of compound at pH 7.4. The format is physicochemical. Particulars: buffer.
Data set [25] is described as follows: Half life in rat plasma at 1 mg/kg, iv. The format is ADME, organism-based.
The test system of a further data set is HCT-116. The experiment in a line: Cytotoxicity against human HCT116 cells assessed as reduction in cell viability after 72 hrs by CellTiter-Glo luminescent assay. The format is functional, cell-based. As to conditions: HCT-116, 72 h.
The nature of data set [26]: Dissociation constant , pKa of the compound. It counts as physicochemical.
Data set [27] can be described thus: Apparent permeability across basolateral to apical side in human Caco2 cells. The format is ADME, cell-based. Particulars: Caco-2.
Data set [28] is described as follows: Apparent permeability across apical to basolateral side in human Caco2 cells. It counts as ADME, cell-based. Particulars: Caco-2.
Data set [29] in a line: Clearance in rat blood at 1 mg/kg, iv. It counts as ADME, organism-based. As to conditions: in vivo.

T1 sequence (Q9UBE0 whole entry): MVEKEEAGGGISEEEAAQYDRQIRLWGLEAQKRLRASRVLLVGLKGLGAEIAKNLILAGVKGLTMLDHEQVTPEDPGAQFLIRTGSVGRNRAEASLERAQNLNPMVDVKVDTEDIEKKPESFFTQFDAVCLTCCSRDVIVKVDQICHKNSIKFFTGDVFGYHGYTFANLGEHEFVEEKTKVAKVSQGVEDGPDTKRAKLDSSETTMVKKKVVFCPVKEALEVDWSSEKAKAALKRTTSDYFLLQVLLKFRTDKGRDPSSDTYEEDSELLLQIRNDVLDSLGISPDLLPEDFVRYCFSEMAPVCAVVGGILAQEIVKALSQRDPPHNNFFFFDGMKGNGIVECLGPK
T1 sequence (Q9UBT2 whole entry): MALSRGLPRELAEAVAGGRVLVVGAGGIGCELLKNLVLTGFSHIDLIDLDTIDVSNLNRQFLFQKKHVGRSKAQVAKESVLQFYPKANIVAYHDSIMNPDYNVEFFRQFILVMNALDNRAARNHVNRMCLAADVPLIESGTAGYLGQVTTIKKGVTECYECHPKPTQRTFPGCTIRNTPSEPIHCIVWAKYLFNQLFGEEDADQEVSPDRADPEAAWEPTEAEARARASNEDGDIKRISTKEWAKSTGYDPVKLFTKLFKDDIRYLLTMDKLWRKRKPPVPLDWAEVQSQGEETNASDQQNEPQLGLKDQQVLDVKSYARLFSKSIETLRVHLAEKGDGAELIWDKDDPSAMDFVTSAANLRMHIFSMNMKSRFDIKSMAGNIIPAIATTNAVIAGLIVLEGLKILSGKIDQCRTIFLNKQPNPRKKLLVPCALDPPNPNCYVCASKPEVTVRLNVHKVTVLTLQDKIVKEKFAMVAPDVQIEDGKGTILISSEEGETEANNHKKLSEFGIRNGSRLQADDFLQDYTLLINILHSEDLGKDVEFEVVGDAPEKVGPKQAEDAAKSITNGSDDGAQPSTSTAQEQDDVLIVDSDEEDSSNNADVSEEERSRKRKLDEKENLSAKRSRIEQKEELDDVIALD

Usually IC50 stands for the midpoint of a concentration-inhibition curve. With `NS(=O)(=O)OC[C@H]1C[C@@H](Nc2ncncc2C(=O)c2ccn(Cc3ccccc3)n2)[C@H](O)[C@@H]1O`, the half-inhibitory concentration (IC50) in [1] came to 0.058 µM; on SUMO-activating enzyme [2], 0.006 µM; at SUMO-activating enzyme [3], 0.001 µM; on SUMO-activating enzyme [4], 0.05 µM; at NEDD8 activating enzyme [5], 0.029 µM; in data set [6], 0.41 µM. Further, the half-maximal inhibitory concentration (IC50) on NEDD8 activating enzyme [7] was determined as 0.3 µM; on NEDD8 activating enzyme [8], 1.4 µM; in data set [9], 1.1 µM; on SUMO-activating enzyme [10] it was 0.026 µM; on SUMO-activating enzyme [11] it was 0.006 µM.

By solubility is commonly meant how much of the substance goes into solution per volume. A higher solubility goes with a readily soluble substance. Usually half-life stands for the time in which the quantity being followed falls by half. Higher therefore signals slow decline. One may read the AUC as concentration integrated over time. Higher therefore signals high exposure. In general, efflux ratio refers to the permeability from basolateral to apical divided by that in the opposite direction, in the common usage. For orientation: clearance means the volume of plasma or blood freed of the substance per unit of time. As usually defined, the bioavailability is dose-corrected exposure relative to a reference, in per cent. A word on the EC50: it is the concentration at which the effect is half-maximal. In general, logD refers to the decadic logarithm of the distribution of all forms, ionised or not, between an organic phase and buffer at a given pH. A high value points to higher lipophilicity. For orientation: pKa means the negative logarithm of the acid dissociation constant. Low readings indicate a stronger acid or weaker base, high ones a weaker acid or stronger base. One may read the Papp B→A as how fast a substance crosses the layer from the basolateral side. In general, Papp A→B refers to how fast a substance crosses the layer from the apical side. As for `Cc1sc(C(=O)c2cncnc2N[C@@H]2C[C@H](COS(N)(=O)=O)[C@@H](O)C2)cc1C1OCCc2ccc(Cl)cc21` (stereo in doubt), the IC50 in data set [1] is over 1 µM; on Carbonic anhydrase 2 it was 0.01 µM; on SUMO-activating enzyme [3], 0.0004 µM; against Carbonic anhydrase 1, 0.05 µM; at NEDD8 activating enzyme [5], 0.386 µM; at SUMO-activating enzyme [10], 0.003 µM. The same compound had a solubility at 24 h in data set [12] of 100 µg/mL (≈ 173 µM). The Vd in data set [13] was 5 L/kg; in data set [23], 0.2 L/kg. The half-life is 4 h in data set [14] and 1.5 h in data set [25]. The AUC in data set [15] was found to be 0.3 µM·h; in data set [16], 24.1 µM·h; in data set [19], 12.5 µM·h; in data set [21], 0.6 µM·h. For the same compound, in data set [17], the efflux ratio was over 16. The clearance in data set [18] is 86.7 mL/min/kg; in [29], 1.67 mL/min/kg. Further, the bioavailability in [20] was found to be 18%; in data set [22], 19%. In addition, the half-maximal effective concentration (EC50) came to 0.004 µM in the data set on OCI-Ly10 and 0.11 µM in the data set with HCT-116. Besides, the log distribution coefficient (logD) in [24] worked out at 1.9. Also, the pKa in data set [26] was found to be 3.5. The apparent permeability from basolateral to apical (Papp B→A) in [27] is 64 ×10⁻⁶ cm/s. For the same compound, in data set [28], the apical-to-basolateral permeability (Papp A→B) was found to be 4 ×10⁻⁶ cm/s.
